# Data: the RNAGym collection of RNA variant scans (doi:10.1126/science.aae0568)
# This sample holds only a part of the variants without activity.
# B1: tRNA (parent)
# chain: GUUCCGUUGGCGUAAUGGUAACGCGUCUCCCUCCUAAGGAGAAGACUGCGGGUUCGAGUCCCGUACGGAACG
# Variants of: B1
# Test: yeast fitness relative to wild type (ratio to wild type); higher = fitter; tRNA-Arg(CCU), competitive growth, 37 C, YPD
# Outline: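 A pool of Saccharomyces cerevisiae strains, each with a tRNA-Arg(CCU) gene variant at the native genomic locus, was competed in YPD at 37°C for 24 hours across six parallel replicates. The variants had been chemically synthesised at a 3% per-site mutation rate over 69 sites, and gene amplicons before and after competition were read by 100-nucleotide paired-end sequencing. Darwinian fitness relative to wild type rested on changes in genotype frequencies. Genotypes required ≥ 100 starting reads, and estimates < 0.5 were set to 0.5.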
row,Variant,yeast fitness
1,GUUGCGUUGGCGUAAUGGUAACGUGUCUCCCUCCUAAGGGGAAGACUGCGGGUUCGAGUCCCGUACGGAACG [C4G C24U A40G],≤ 0.5
2,GUUGCGUUGGCGUAAUGGUAAGGCGUCUCCCUCCUAAGGAGAAGACUGCGGGUUCGAGUCCCGUACCGAACG [C4G C22G G67C],0.528
3,GUUGCGUUGGCGUAAUGGUAACGAGUCUCCCUCCUAAGGAGGAGACUGCGGGUUCGAGUCCCGUACGGAACG [C4G C24A A42G],≤ 0.5
4,GUUGCGUUGGCGUAAUGGUAACGCGUCUCCGUCCUAAGGAGAAGACUGCGGGUUUGAGUCCCGUACGGAACG [C4G C31G C55U],0.516
5,GUUGCGUUGGCGUAAUGGUAACGUGUCUCCCUCCUAAGGAGAAGACUGCGGGUUCGAGUCCCGUACGGAACG [C4G C24U],0.993
6,GUUGCGUUGGCGUAAUGGUAAGGUGUCUUGCUCCUAAGGAGAAGACUGCGGGUUCGAGUCCCGUACGGAACG [C4G C22G C24U C29U C30G],≤ 0.5
7,GUUGCGUUGGCGUAAUGGUAACGCGUCUACCUCCUAAGGAGAAGACUGCAGGUUCGAGUCCCGUACGGAACG [C4G C29A G50A],≤ 0.5
8,GUUGCGUUGGCGUAAUGGUAACGCGUUUCCCUCCUAAGGACAAGACUGCGGGUUCGAGUCCCGAACAGAACG [C4G C27U G41C U64A G67A],≤ 0.5
9,GUUGCGUUGGCGUAAUGGUAAGGUGUCUCCCUCCUAAGGAAAAGACUGCGGGUUCGUGUCCCGUAAGGAACG [C4G C22G C24U G41A A57U C66A],≤ 0.5
10,GUUGCGUUGGCGUAAUGGUAACGCGUCUCCUUCCUAGGGAGAAGACUGCGGGUUCGAGUCCCGUACGGAACG [C4G C31U A37G],0.653
11,GUUGCGUUGGCGUAAUGGUAACGCGUCUGCCUCCUAAGGAGAAGACUGUGGGUUCGAGUGCCGUACGGAACG [C4G C29G C49U C60G],≤ 0.5
12,GUUGCGUUGGGGUAAUGGUAACGCGUCUCCCUCCUAAGGAGAAGACUGCGGGUUCGAGUCCCGAACGGAACG [C4G C11G U64A],≤ 0.5
13,GUUGCGUUGGCGUAAUGGUAACGCGUCUACCUCCUAAGGAGAAGACUGCGGGUUCGCGUCCCGUACGGAACG [C4G C29A A57C],0.717
14,GUUGCGUUGGCGUAAUGGUAACGCGUGUCCCUCGUAAGGAGAAGACUGCGAGUUCGAGUCCCGUACGGAACG [C4G C27G C34G G51A],≤ 0.5
15,GUUGCGUUGGCGUAAUGGUAACGCGUCUCACUCCUAAGGAGAAGACUGCGGGUUCGAGUCCCGUACGGAACG [C4G C30A],0.679
16,GUUGCGUUGGCGUAAUGGUAACGCGUCUCUCUCCUAAGGAGAAGACUGCGGGUUCGAGUCCCGUACGGAACG [C4G C30U],0.852
17,GUUGCGUUGGCGUAAUGGUAACGCGUAUCCCGCCUAAGUACAAGACUGCGGGUUCGAGUCCCGUAGGGAACG [C4G C27A U32G G39U G41C C66G],≤ 0.5
18,GUUGCGUUGGUGUAAUGGUAACGCGUCUCCCUCCUGAGGAGAAGACUGCGGGUUCGAGUCCCAUACGGAACG [C4G C11U A36G G63A],≤ 0.5
19,GUUGCGUUGGCGUAAUGGUAACGGGUCUCCCUCUUAAGGAGAAGACACCGGGUUCGAGUUCCGUACGGAACG [C4G C24G C34U U47A G48C C60U],0.521

row,Variant,yeast fitness
1,GUUGCGUUGGCGUAAUGGUAACGCGUCUCCAUCCUAAGGAGAAGACUGCGGGUUCGAAUCCCGUACGGAACG [C4G C31A G58A],0.635
2,GUUGCGUUGGGGUAAUGGUAACGCGACUCCCUCCUAAGGAGAAGACUGCGGGUUCGAGUCCCGUACGGAACG [C4G C11G U26A],≤ 0.5
3,GUUGCGUUGGCGUAAUGGUAACGAGUCUCCCUCCUAAGGAGUAGACAGCGGGUUCGAGUGCCGUACGGAACG [C4G C24A A42U U47A C60G],0.62
4,GUUGCGUUGGCGUAAUGGUAACGAGUCUCCCUCAUAAGGAGAAGACUGCGGGUUCGAGUCCCGUAAGGAACG [C4G C24A C34A C66A],≤ 0.5
5,GUUGCGUUGGCGUAAUGGUAACGAGUCUCCCUCAUAAGGAGAAGACCGCGGGUUCGAGUCCCGUACGGAACG [C4G C24A C34A U47C],≤ 0.5
6,GUUGCGUUGGGGUAAUGGUAACGCGUCUCCCUCCUAAGGAGAAGACUGCGGGUUUGAGUCCCAUACGGAACG [C4G C11G C55U G63A],≤ 0.5
7,GUUGCGUUGGCGUAAUGGUAACGCGUAUCCCUCCUAAGGAGAAGAUUGCGGGUUCGAGUCCCGUACGGAACG [C4G C27A C46U],0.539
8,GUUGCGUUGGCGUAAUGGUAAGGCGUCUCCCUCCUAAGGAGAUGACUGCGGGUUCGCGCCCCGUACGGAACG [C4G C22G A43U A57C U59C],≤ 0.5
9,GUUGCGUUGGCGUAAUGGUAACGCGUCUCUCUCCUAAGGAGUAGACUGCCGGUUCGAGUCCCCUACGGAACG [C4G C30U A42U G50C G63C],≤ 0.5
10,GUUGCGUUGGUGUAAUGGUAACGCGUCUCCCUCCUAAGGAGAAGACUGCGGGUUCGAGUCCCGUACGGUACG [C4G C11U A69U],0.539
11,GUUGCGUUGGCGUAAUGGUAACGUGUCUCCCUGCUAAGGAGAAGACUAUGGGUUCGAGUCCCGUACGGAACG [C4G C24U C33G G48A C49U],≤ 0.5
12,GUUGCGUUGGCGUAAUGGUAAGGUGUCUCCCUCCUAAGGAAAAGACUGCGGGUUCGAGUCCCGUACUGAACG [C4G C22G C24U G41A G67U],≤ 0.5
13,GUUGCGUUGGCGUAAUGGUAACGCGUAUCCCUCCUAAGGAGAAGAUUGCGGGUUCGACUCCCGUACGGACCG [C4G C27A C46U G58C A70C],≤ 0.5
14,GUUGCGUUGGCGUAAUGGUAACGUGUCUCCCCCCUAAGGAGAAGACUGAGGGUUCGUGUCCCGUAUGCAACG [C4G C24U U32C C49A A57U C66U G68C],≤ 0.5
15,GUUGCGUUGGCGUAAUGGUAACGCGUCUGCCUCCUAAGGAGAAGACUGCGGGUUCGCGUCCCGUACGGAACG [C4G C29G A57C],0.612
16,GUUGCGUUGGCGUAAUGGUAACGCGUCUCUCUCCUAAGGAGAAGACUGCGGGUUUGAGUCCCGUACGGAACG [C4G C30U C55U],≤ 0.5
17,GUUGCGUUGGCGUAAUGGUAACGAGUCUCCCUCCUAAGGAGAAGAUUGCGGGUUCGAGUCCCGUACGGAACG [C4G C24A C46U],0.608
18,GUUGCGUUGGCGUAAUGGUAACGCGUCUCACUCCUAAGGAGCAGACUGCGGGUUCGAGUCCCGUACGGAACG [C4G C30A A42C],≤ 0.5
